Source: PubChem (Sanford-Burnham Center for Chemical Genomics)
A selection: hits, their analogues and other compounds. The true share with any hit is near 1.7%.
STEP block: STEP phosphatase inhibitors, primary screen, biochemical, fluorescence intensity, uHTS | hit rate 0.25% among 360,000 | Tyrosine-protein phosphatase non-receptor type 5 (Homo sapiens), P54829 | recombinant STEP, OMFP fluorogenic substrate | inhibition, % at 20 µM;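 active means inhibition at 20 µM, scaled per plate between control wells, above about 37%, limit read from the data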
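System: isolated STEP enzyme; schedule: 20 min enzyme reaction at room temperature, protected from light; medium: Bis-Tris buffer pH 6.0, 2.5 mM DTT, 0.005% Tween 20; signal: fluorescence, 480/540 nm; dosing: single compound dose of 20 µM, 1% DMSO final; also added: OMFP substrate, 25 µM final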
LMPTP block: LMPTP phosphatase inhibitors, primary screen, biochemical, fluorescence intensity, uHTS. inhibition, % at 20 µM. AID 651560, 2012. Low molecular weight phosphotyrosine protein phosphatase (Homo sapiens), P24666. recombinant LMPTP-A, OMFP fluorogenic substrate. hit rate 0.22% among 360,000;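 active means compounds that cut the enzyme signal by at least half of the control window in the single-dose screen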
Target sequence (P24666 whole entry, looked up): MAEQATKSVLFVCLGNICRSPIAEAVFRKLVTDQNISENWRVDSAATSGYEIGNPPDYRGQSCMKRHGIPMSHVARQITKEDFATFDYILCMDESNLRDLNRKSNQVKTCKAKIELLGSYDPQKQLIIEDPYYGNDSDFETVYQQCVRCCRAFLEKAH
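Test system – LMPTP-A enzyme · Amount – LMPTP-A at 0.625 nM final in the reaction · Buffer or medium – Bis-Tris pH 6.0, DTT, detergent · Reagent – OMFP 400 µM · Doses – single 20 µM dose · Schedule – reaction 50 min, room temperature, dark · Detection – fluorescence intensity of OMFP turnover product · Evaluation – percent inhibition versus substrate-only and uninhibited controls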
Scp-1 inhibitor: Scp-1 phosphatase inhibitors, primary screen, biochemical, colorimetric, uHTS; Recombinant Scp1, phosphopeptide, malachite green phosphate absorbance; hit rate 0.88% among 340,000; Carboxy-terminal domain RNA polymerase II polypeptide A small phosphatase 1 (Homo …; inhibition, % at 20 µM;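 active means inhibition above about 50% at 20 µM, limit read from the data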
Target sequence (Q9GZU7 76-261 limits assumed): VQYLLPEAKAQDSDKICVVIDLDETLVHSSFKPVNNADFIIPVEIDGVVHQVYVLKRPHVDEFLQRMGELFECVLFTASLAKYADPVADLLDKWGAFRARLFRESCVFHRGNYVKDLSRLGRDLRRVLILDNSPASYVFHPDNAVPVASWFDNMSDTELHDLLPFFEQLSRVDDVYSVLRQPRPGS
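Material: truncated SCP-1 phosphatase (76-261aa) / Buffer or medium: 50 mM Tris acetate pH 5.5, 0.005% Tween-20, 10 mM MgCl2 / Compound dosing: one concentration, 20 µM, with 1.0% DMSO / Incubation: 45 min room-temperature reaction, 5 min colour, 30 min stabiliser / Detection: colorimetric free-phosphate detection, absorbance 630 nm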
SUMO1 PPI mod: modulators of SUMO1 protein-protein interactions, primary screen, biochemical, uHTS. SUMO1 binding to a labelled peptide, TR-FRET, 1 h. inhibition, % at 20 µM. hit rate 0.33% among 360,000. AID 602429, 2012; in the data active means inhibition above about 37%
Target sequence (P63165 whole entry, looked up): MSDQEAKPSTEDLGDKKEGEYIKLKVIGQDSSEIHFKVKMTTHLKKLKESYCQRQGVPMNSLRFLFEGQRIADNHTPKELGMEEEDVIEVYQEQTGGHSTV
DNMT1 inh: human DNMT1 methyltransferase inhibitors, primary screen, biochemical, molecular beacon, fluorescence, HinP1I cleavage, uHTS; inhibition (reported as % activation of signal), % at 10 µM; hit rate 0.83% among 360,000; AID 588458, 2011; in the data active means inhibition above about 50%
Beacon interf DR: spectral interference with molecular beacon fluorescence, dose response, artefact control for DNMT1 inhibitor project, biochemical, fluorescent molecular beacon; spectral interference counter-screen; IC50, µM; AID 602382, 2012; 200 tested, under 10 active; shares compounds with DNMT1 inh; call rule not given here
DNMT1 confirm: DNMT1 methyltransferase inhibitor retest, confirmation, biochemical, molecular beacon, fluorescence, single concentration; inhibition, % at 10 µM; DNMT1 molecular beacon HinP1I cleavage; hit rate 8% among 2,300; shares compounds with DNMT1 inh;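 active means average inhibition of at least 30% in the single-concentration confirmation test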
Beacon interf: beacon fluorescence artifact counter-screen. shares compounds with DNMT1 inh. DNMT1 molecular beacon spectral interference counterscreen, fluorescence 485/520. activation (fluorescence interference), % at 10 µM. hit rate 1% among 2,300;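 active means activation of at least 30% at 10 µM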;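 further: DNMT1 catalytic domain with a HinP1I cleavage step and a FAM/dabcyl DNA beacon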
Large screens that a line does not name were inactive (follow-up assays come after a bar, where shown).

Cc1[nH]c(C)c(S(=O)(=O)NCc2ccc(F)cc2)c1C(=O)N1CCCCC1	none
O=C(O)c1ccc(C[n+]2c(-c3ccccc3)csc2Nc2ccccc2)cc1	none
Cc1ccc(-c2ccc(C3C(C#N)=C(N)Oc4n[nH]c(C)c43)o2)cc1 (stereo not drawn)	none
Cc1ccc(/C=C(\C#N)C(=O)NCC2CCCO2)o1 (stereo not drawn)	none
Cc1cc2nc(CN(C)C(=O)C3CCC(=O)N(C4CCCC4)C3)[nH]c2cc1C (stereo not drawn)	DNMT1 inh 73 (no result: Scp-1 inhibitor) | DNMT1 confirm inactive | Beacon interf inactive
Cn1cccc1CC(=O)N/N=C/c1cccc([N+](=O)[O-])c1	DNMT1 inh 94 | DNMT1 confirm inactive | Beacon interf inactive
COc1cccc(N(C(=O)Cn2nnc(-c3cccs3)n2)C(C(=O)NC2CCCCC2)c2ccncc2)c1 (stereo not drawn)	DNMT1 inh 68.4 | DNMT1 confirm inactive | Beacon interf inactive
CN1C(=O)C(=O)/C(=C(/O)c2ccc(Br)cc2)C1c1ccccc1F (stereo not drawn)	none
Cc1ccc(C)c(OCC(=O)NNC(=O)c2ccc(NC(=O)C3CC3)cc2)c1	none
O=C(C1CCC(CNS(=O)(=O)c2cccs2)CC1)N1CCN(c2ccc(Cl)cc2)CC1 (stereo not drawn)	none
OCCNC1=NCCN1	none
CCc1c(O)cc(=O)n(-c2ccccc2)c1-c1ccccc1	DNMT1 inh 58 | DNMT1 confirm inactive | Beacon interf inactive
CC(=O)c1c(O)cc(=O)n(-c2ccccc2)c1-c1ccc(Cl)cc1	none
N#Cc1c(N)nc2c(c1N)CC(COc1ccccc1)O2 (stereo not drawn)	none
CN(Cc1ccc(C(C)(C)C)cc1)C(=O)Cc1ccc(S(=O)(=O)N2CCOCC2)s1	DNMT1 inh 71 | DNMT1 confirm inactive | Beacon interf inactive
COc1cc(CCc2ccccc2)c(C(=O)O)c(O)c1C/C=C(/C)CCC=C(C)C	SUMO1 PPI mod 77, DNMT1 inh 61 | Beacon interf DR inactive | DNMT1 confirm 84 | Beacon interf inactive
COc1ccc(C(=O)Nc2ccccc2C(=O)Nc2cccc(C)n2)cc1	DNMT1 inh 83 | DNMT1 confirm inactive | Beacon interf inactive
Cc1c(CCCN)c2ccccc2n1Cc1ccccc1	none
Cc1ccccc1NC(=O)COC(=O)c1ccc(CSc2ccc(Cl)cc2)cc1	DNMT1 inh 52 | DNMT1 confirm inactive | Beacon interf inactive
O=C(O)c1ccc(-n2cccc2/C=C2/NC(=O)N(c3cccc(Cl)c3)C2=O)cc1	STEP block 43, Scp-1 inhibitor 77, DNMT1 inh 94 | Beacon interf DR inactive | DNMT1 confirm 84 | Beacon interf inactive
CCN(CC)C(=O)C1=C(C)N(CCC2=CCCCC2)C(=O)C(CC(=O)NCc2cccs2)C1 (stereo not drawn)	none (no result: Scp-1 inhibitor)
O=C(CN1C(=O)C(c2ccc(F)cc2)=NC12CCCC2)Nc1ccc(F)cc1	none
COc1ccc(N(CC(=O)Nc2cc(OC)c(OC)cc2C(=O)O)S(=O)(=O)c2c(C)noc2C)cc1	none
COc1ccc(NS(=O)(=O)c2ccc(O)c(NC(=O)c3cc4c(C)nn(-c5ccc(F)cc5)c4s3)c2)cc1	DNMT1 inh 97 | Beacon interf DR inactive | DNMT1 confirm 69 | Beacon interf inactive
O=C(O)CSc1cc(C(=O)c2ccccc2O)cn2c(=O)c3c4c(sc3nc12)CCCC4	STEP block 96, Scp-1 inhibitor 66, DNMT1 inh 73 | Beacon interf DR inactive | DNMT1 confirm 61 | Beacon interf inactive
NS(=O)(=O)c1cccc(NC(=O)COC(=O)CC2Sc3ccccc3NC2=O)c1 (stereo not drawn)	none
Cc1cc2nc(/C(C#N)=C\c3ccc(-c4ccccc4C(=O)O)o3)[nH]c2cc1C	none
